Laboratory results: ChEMBL document CHEMBL1154093, “New azoles with potent antifungal activity: design, synthesis and molecular docking” (2009)
Converted amounts (≈) assume the structure as drawn. The source made the active and inactive calls. The calls are words filed in the database; no cut-off is given here.

Experiments:
Candida albicans [1] = test: Antifungal activity against multidrug-resistant Candida albicans after 24 hrs by serial dilution method; type: functional
Summary of the method: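 Broth serial dilution in 96-well plates per NCCLS recommendations; RPMI 1640 buffered with 0.165 M MOPS as medium. Compounds dissolved in DMSO, serially diluted in growth medium. Strains from ATCC or clinical isolates. Yeasts incubated at 35 °C, read at 24 h for Candida. MIC = lowest concentration giving turbidity at or below 80% inhibition versus growth control.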

Candida tropicalis = test: Antifungal activity against Candida tropicalis after 24 hrs by serial dilution method; type: functional
Summary of the method: (§1)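 NCCLS broth microdilution in RPMI 1640 buffered with 0.165 M MOPS, with strains from ATCC or clinical isolates. Compounds were dissolved in DMSO and serially diluted in medium. Yeasts were incubated at 35 °C and read at 24 h for Candida or 72 h for C. neoformans. MIC was the lowest concentration giving ≥80% turbidity inhibition versus the growth control.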

Candida albicans [2] = test: Antifungal activity against Candida albicans after 24 hrs by serial dilution method; type: functional; summary of the method: as §1
Cryptococcus neoformans = test: Antifungal activity against Cryptococcus neoformans after 72 hrs by serial dilution method; type: functional; summary of the method: as §1
Trichophyton rubrum = test: Antifungal activity against Trichophyton rubrum after 7 days by serial dilution method; type: functional; details: 168 h
Summary of the method: (§2)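 Dermatophytes (ATCC or clinical isolates) were tested by NCCLS serial dilution in RPMI 1640 with 0.165 M MOPS, incubated at 28 °C and read at 7 days. Compounds were taken up in DMSO and diluted in medium. MIC was the lowest concentration reducing turbidity by at least 80% relative to the drug-free growth control.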

Aspergillus fumigatus = test: Antifungal activity against Aspergillus fumigatus after 7 days by serial dilution method; type: functional; details: 168 h
Summary of the method: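 Filamentous fungus (ATCC or clinical isolate) was tested by NCCLS microdilution in MOPS-buffered (0.165 M) RPMI 1640. Compounds were dissolved in DMSO and serially diluted in medium, and growth was scored at 7 days. MIC was the lowest concentration producing ≥80% inhibition of turbidity compared with the untreated control.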

Nannizzia gypsea = test: Antifungal activity against Microsporum gypseum after 7 days by serial dilution method; type: functional; details: 168 h; summary of the method: as §2
Candida parapsilosis = test: Antifungal activity against Candida parapsilosis after 24 hrs by serial dilution method; type: functional, organism-based; summary of the method: as §1

Structure (SMILES)	MIC80 (Candida albicans [1])	MIC80 (Candida tropicalis)	MIC80 (Candida albicans [2])	MIC80 (Cryptococcus neoformans)	MIC80 (Trichophyton rubrum)	MIC80 (Aspergillus fumigatus)	MIC80 (Nannizzia gypsea)	Activity (Candida parapsilosis)
OC(CN1CCN(CCCCCOc2ccccc2)CC1)(Cn1cncn1)c1ccc(F)cc1F (racemic)	4 µg/mL (≈ 8.24 µM)	0.0625 µg/mL (≈ 0.129 µM)	0.0625 µg/mL (≈ 0.129 µM)	1 µg/mL (≈ 2.06 µM)	0.25 µg/mL (≈ 0.515 µM)	32 µg/mL (≈ 65.9 µM)	4 µg/mL (≈ 8.24 µM)	Active
O=[N+]([O-])c1ccc(OCCCN2CCN(CC(O)(Cn3cncn3)c3ccc(F)cc3F)CC2)cc1 (racemic)	0.125 µg/mL (≈ 0.249 µM)	0.0625 µg/mL (≈ 0.124 µM)	0.0625 µg/mL (≈ 0.124 µM)	0.25 µg/mL (≈ 0.497 µM)	0.0625 µg/mL (≈ 0.124 µM)	32 µg/mL (≈ 63.7 µM)	1 µg/mL (≈ 1.99 µM)	Active
Cc1cccc(OCCCN2CCN(CC(O)(Cn3cncn3)c3ccc(F)cc3F)CC2)c1 (racemic)	0.125 µg/mL (≈ 0.265 µM)	0.0625 µg/mL (≈ 0.133 µM)	0.0156 µg/mL (≈ 0.0331 µM)	1 µg/mL (≈ 2.12 µM)	0.25 µg/mL (≈ 0.53 µM)	16 µg/mL (≈ 33.9 µM)	1 µg/mL (≈ 2.12 µM)	Active
OC(CN1CCN(CCCOc2ccccc2)CC1)(Cn1cncn1)c1ccc(F)cc1F (racemic)	64 µg/mL (≈ 140 µM)	0.0625 µg/mL (≈ 0.137 µM)	0.0156 µg/mL (≈ 0.0341 µM)	1 µg/mL (≈ 2.19 µM)	0.25 µg/mL (≈ 0.546 µM)	32 µg/mL (≈ 69.9 µM)	4 µg/mL (≈ 8.74 µM)	Active
C[C@@H](c1ncncc1F)[C@](O)(Cn1cncn1)c1ccc(F)cc1F [VORICONAZOLE]	> 64 µg/mL	0.0625 µg/mL (≈ 0.179 µM)	0.0625 µg/mL (≈ 0.179 µM)	0.0625 µg/mL (≈ 0.179 µM)	0.0625 µg/mL (≈ 0.179 µM)	0.5 µg/mL (≈ 1.43 µM)	0.0625 µg/mL (≈ 0.179 µM)	Active
Cc1ccccc1OCCCN1CCN(CC(O)(Cn2cncn2)c2ccc(F)cc2F)CC1 (racemic)	0.125 µg/mL (≈ 0.265 µM)	0.0625 µg/mL (≈ 0.133 µM)	0.0625 µg/mL (≈ 0.133 µM)	1 µg/mL (≈ 2.12 µM)	0.25 µg/mL (≈ 0.53 µM)	32 µg/mL (≈ 67.9 µM)	1 µg/mL (≈ 2.12 µM)	Active
OC(CN1CCN(CCCOc2cccc(Br)c2)CC1)(Cn1cncn1)c1ccc(F)cc1F (racemic)	16 µg/mL (≈ 29.8 µM)	0.0156 µg/mL (≈ 0.0291 µM)	0.0156 µg/mL (≈ 0.0291 µM)	0.25 µg/mL (≈ 0.466 µM)	0.0625 µg/mL (≈ 0.117 µM)	4 µg/mL (≈ 7.46 µM)	0.25 µg/mL (≈ 0.466 µM)	Active
Nc1cccc(OCCCN2CCN(CC(O)(Cn3cncn3)c3ccc(F)cc3F)CC2)c1 (racemic)	0.25 µg/mL (≈ 0.529 µM)	1 µg/mL (≈ 2.12 µM)	1 µg/mL (≈ 2.12 µM)	16 µg/mL (≈ 33.9 µM)	4 µg/mL (≈ 8.46 µM)	> 64 µg/mL	64 µg/mL (≈ 135 µM)	Active
O=C(Nc1ccc(OCCCN2CCN(CC(O)(Cn3cncn3)c3ccc(F)cc3F)CC2)cc1)c1ccccc1 (racemic)	0.5 µg/mL (≈ 0.867 µM)	1 µg/mL (≈ 1.73 µM)	0.25 µg/mL (≈ 0.434 µM)	16 µg/mL (≈ 27.7 µM)	16 µg/mL (≈ 27.7 µM)	> 64 µg/mL	64 µg/mL (≈ 111 µM)	Active
Cc1ccc(OCCCN2CCN(CC(O)(Cn3cncn3)c3ccc(F)cc3F)CC2)cc1 (racemic)	0.12 µg/mL (≈ 0.254 µM)	0.0625 µg/mL (≈ 0.133 µM)	0.0156 µg/mL (≈ 0.0331 µM)	0.25 µg/mL (≈ 0.53 µM)	0.0625 µg/mL (≈ 0.133 µM)	8 µg/mL (≈ 17 µM)	0.25 µg/mL (≈ 0.53 µM)	Active
OC(CN1CCN(CCCOc2ccc(Br)cc2)CC1)(Cn1cncn1)c1ccc(F)cc1F (racemic)	0.25 µg/mL (≈ 0.466 µM)	0.0156 µg/mL (≈ 0.0291 µM)	0.0156 µg/mL (≈ 0.0291 µM)	0.25 µg/mL (≈ 0.466 µM)	0.0625 µg/mL (≈ 0.117 µM)	1 µg/mL (≈ 1.86 µM)	0.25 µg/mL (≈ 0.466 µM)	Active
CC(=O)Nc1ccc(OCCCN2CCN(CC(O)(Cn3cncn3)c3ccc(F)cc3F)CC2)cc1 (racemic)	2 µg/mL (≈ 3.89 µM)	0.25 µg/mL (≈ 0.486 µM)	0.25 µg/mL (≈ 0.486 µM)	1 µg/mL (≈ 1.94 µM)	0.25 µg/mL (≈ 0.486 µM)	> 64 µg/mL	4 µg/mL (≈ 7.77 µM)	Active
OC(CN1CCN(CCCOc2ccc(F)cc2)CC1)(Cn1cncn1)c1ccc(F)cc1F (racemic)	32 µg/mL (≈ 67.3 µM)	0.0625 µg/mL (≈ 0.131 µM)	0.0156 µg/mL (≈ 0.0328 µM)	1 µg/mL (≈ 2.1 µM)	0.25 µg/mL (≈ 0.526 µM)	32 µg/mL (≈ 67.3 µM)	1 µg/mL (≈ 2.1 µM)	Active
OC(CN1CCN(CCCCOc2ccccc2)CC1)(Cn1cncn1)c1ccc(F)cc1F (racemic)	32 µg/mL (≈ 67.9 µM)	0.25 µg/mL (≈ 0.53 µM)	0.25 µg/mL (≈ 0.53 µM)	1 µg/mL (≈ 2.12 µM)	1 µg/mL (≈ 2.12 µM)	8 µg/mL (≈ 17 µM)	4 µg/mL (≈ 8.48 µM)	Active
OC(CN1CCN(CCCOc2ccccc2Br)CC1)(Cn1cncn1)c1ccc(F)cc1F (racemic)	8 µg/mL (≈ 14.9 µM)	0.0156 µg/mL (≈ 0.0291 µM)	0.0625 µg/mL (≈ 0.117 µM)	1 µg/mL (≈ 1.86 µM)	0.25 µg/mL (≈ 0.466 µM)	16 µg/mL (≈ 29.8 µM)	1 µg/mL (≈ 1.86 µM)	Active
Nc1ccc(OCCCN2CCN(CC(O)(Cn3cncn3)c3ccc(F)cc3F)CC2)cc1 (racemic)	0.25 µg/mL (≈ 0.529 µM)	1 µg/mL (≈ 2.12 µM)	0.25 µg/mL (≈ 0.529 µM)	4 µg/mL (≈ 8.46 µM)	4 µg/mL (≈ 8.46 µM)	64 µg/mL (≈ 135 µM)	16 µg/mL (≈ 33.9 µM)	Active
O=[N+]([O-])c1ccccc1OCCCN1CCN(CC(O)(Cn2cncn2)c2ccc(F)cc2F)CC1 (racemic)	2 µg/mL (≈ 3.98 µM)	0.25 µg/mL (≈ 0.497 µM)	0.25 µg/mL (≈ 0.497 µM)	4 µg/mL (≈ 7.96 µM)	1 µg/mL (≈ 1.99 µM)	64 µg/mL (≈ 127 µM)	4 µg/mL (≈ 7.96 µM)	Active
O=[N+]([O-])c1cccc(OCCCN2CCN(CC(O)(Cn3cncn3)c3ccc(F)cc3F)CC2)c1 (racemic)	0.25 µg/mL (≈ 0.497 µM)	0.0156 µg/mL (≈ 0.031 µM)	0.0625 µg/mL (≈ 0.124 µM)	0.25 µg/mL (≈ 0.497 µM)	0.0625 µg/mL (≈ 0.124 µM)	32 µg/mL (≈ 63.7 µM)	0.25 µg/mL (≈ 0.497 µM)	Active
OC(CN1CCN(CCCOc2ccc(OCc3ccccc3)cc2)CC1)(Cn1cncn1)c1ccc(F)cc1F (racemic)	32 µg/mL (≈ 56.8 µM)	0.0625 µg/mL (≈ 0.111 µM)	0.0625 µg/mL (≈ 0.111 µM)	0.25 µg/mL (≈ 0.444 µM)	0.0625 µg/mL (≈ 0.111 µM)	2 µg/mL (≈ 3.55 µM)	0.0625 µg/mL (≈ 0.111 µM)	Active
CC(C)(C)c1ccc(OCCCN2CCN(CC(O)(Cn3cncn3)c3ccc(F)cc3F)CC2)cc1 (racemic)	0.125 µg/mL (≈ 0.243 µM)	0.0156 µg/mL (≈ 0.0304 µM)	0.0156 µg/mL (≈ 0.0304 µM)	0.0625 µg/mL (≈ 0.122 µM)	0.0156 µg/mL (≈ 0.0304 µM)	2 µg/mL (≈ 3.89 µM)	0.0625 µg/mL (≈ 0.122 µM)	Active
CCC(C)n1ncn(-c2ccc(N3CCN(c4ccc(OCC5COC(Cn6cncn6)(c6ccc(Cl)cc6Cl)O5)cc4)CC3)cc2)c1=O (stereo not drawn) [ITRACONAZOLE]	> 64 µg/mL	0.125 µg/mL (≈ 0.177 µM)	0.125 µg/mL (≈ 0.177 µM)	0.125 µg/mL (≈ 0.177 µM)	0.125 µg/mL (≈ 0.177 µM)	2 µg/mL (≈ 2.83 µM)	0.25 µg/mL (≈ 0.354 µM)	Active
